How the values were obtained:
[1] = biological target: T1, 5-hydroxytryptamine receptor 1A (Rattus norvegicus, UniProt P19327); assay: (§1) Inhibitory activity against 5-hydroxytryptamine 1A receptor of rat hippocampal tissue using [3H]OH-DPAT as radioligand.; assay type: tissue-based, Hippocampus
T1 sequence (P19327 whole entry): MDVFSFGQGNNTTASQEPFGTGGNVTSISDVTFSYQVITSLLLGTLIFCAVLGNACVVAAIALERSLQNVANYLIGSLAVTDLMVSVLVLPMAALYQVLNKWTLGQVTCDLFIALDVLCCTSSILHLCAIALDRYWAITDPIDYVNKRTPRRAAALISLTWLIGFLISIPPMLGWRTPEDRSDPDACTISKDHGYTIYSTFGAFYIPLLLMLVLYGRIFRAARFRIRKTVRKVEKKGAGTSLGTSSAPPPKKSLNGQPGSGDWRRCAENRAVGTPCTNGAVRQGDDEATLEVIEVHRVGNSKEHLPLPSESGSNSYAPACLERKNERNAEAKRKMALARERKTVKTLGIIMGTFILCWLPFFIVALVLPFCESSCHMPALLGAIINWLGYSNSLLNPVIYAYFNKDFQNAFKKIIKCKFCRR
Method in brief: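 Rat hippocampal membranes (4 mg wet weight), washed and preincubated 15 min at 37 °C, in 50 mM Tris HCl with 0.5 mM Na₂EDTA, 10 mM MgSO₄, 10 μM pargyline and 0.1% ascorbate. 0.1 nM [³H]8-OH-DPAT, 1 μM 8-OH-DPAT for nonspecific binding. Eleven competitor concentrations, at least triplicate. Incubated 30 min at 37 °C, then filtered over glass fiber. Ki reported.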

[2] = biological target: T2, 5-hydroxytryptamine receptor 1B (Rattus norvegicus, UniProt P28564); assay: (§2) Inhibitory activity against 5-hydroxytryptamine 1B receptor of rat striatal membrane homogenate using [3H]5-HT as the radioligand.
Method in brief: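 Competition binding on washed rat striatal membrane homogenate (8 mg) with 2.0 nM [³H]5-HT. 10⁻⁷ M 8-OH-DPAT and mesulergine block 5-HT1A and 5-HT1C sites; 10⁻⁶ M 5-HT defines nonspecific binding. Buffer: 50 mM Tris HCl, EDTA, MgSO₄, 10 μM pargyline, 0.1% ascorbate. Eleven concentrations, at least triplicate. 37 °C for 30 min, then glass-fiber filtration. Ki given.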

[3] = biological target: T2, 5-hydroxytryptamine receptor 1B; assay: as §2; remark: listed apart in the source
[4] = biological target: T1, 5-hydroxytryptamine receptor 1A; assay: as §1
Adrenergic receptor beta = Adrenergic receptor beta (Rattus norvegicus, UniProt P18090+P10608+P26255); assay: Inhibitory activity against beta adrenergic receptor of rat frontal cortex homogenate using (1.0 nM) [3H]- dihydroalprenolol; assay type: tissue-based

T2 sequence (P28564 whole entry): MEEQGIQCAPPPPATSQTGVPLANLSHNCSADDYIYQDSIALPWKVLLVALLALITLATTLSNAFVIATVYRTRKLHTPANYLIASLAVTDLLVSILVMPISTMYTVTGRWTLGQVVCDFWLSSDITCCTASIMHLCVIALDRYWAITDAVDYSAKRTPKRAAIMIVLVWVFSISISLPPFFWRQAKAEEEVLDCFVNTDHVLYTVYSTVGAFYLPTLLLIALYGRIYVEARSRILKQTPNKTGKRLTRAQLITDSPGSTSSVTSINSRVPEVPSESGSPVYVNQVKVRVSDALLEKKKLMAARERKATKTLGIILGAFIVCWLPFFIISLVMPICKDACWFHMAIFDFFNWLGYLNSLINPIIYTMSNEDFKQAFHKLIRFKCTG

| Ki [1] [µM] | Ki [2] [µM] | Ki [3] [µM] | Ki [4] [µM] | Ki (Adrenergic receptor beta) [µM] | SMILES |
| --- | --- | --- | --- | --- | --- |
| 1.32 | 8 | – | – | – | CCCN(CCC)CC(O)COc1cccc2ccccc12 (centres undefined) |
| – | – | 1.8 | 0.045 | 5.3 | CCCN(C)CCOc1cccc2ccccc12 |
| – | – | 1 | 0.4 | – | CN(C)CCCCOc1cccc2ccccc12 |
| 3.53 | – | – | – | – | CCCCN(CC)CCC(=O)c1cccc2ccccc12 |
| – | – | 1.5 | 0.08 | 4.5 | CN(C)CCOc1cccc2ccccc12 |
| – | – | 6.1 | 0.45 | – | CCCN(CCC)CCCOc1cccc2ccccc12 |
| – | – | 1 | 0.345 | 2.4 | CN(C)CCCOc1cccc2ccccc12 |
| 0.3 | – | – | – | – | CCCCN(CC)CCCc1cccc2ccccc12 |
| – | – | – | 0.06 | – | NCCOc1cccc2ccccc12 |
| – | – | 9 | 0.15 | > 10 | CCCCN(CCCC)CCOc1cccc2ccccc12 |
| – | – | 1.1 | 0.039 | 5 | CCCCN(CC)CCOc1cccc2ccccc12 |
| – | – | 5.65 | 0.225 | 8.3 | CCCCN(CCCC)CCCOc1cccc2ccccc12 |

Second part, the compound before the results:

| SMILES | Ki [1] [µM] | Ki [2] [µM] | Ki [3] [µM] | Ki [4] [µM] | Ki (Adrenergic receptor beta) [µM] |
| --- | --- | --- | --- | --- | --- |
| COc1ccccc1OCCCN(C)C | – | – | > 10 | 3 | – |
| CN(C)Cc1cccc2ccccc12 | 3.42 | – | – | – | – |
| CN(C)CCCOc1ccccc1O | – | – | > 10 | 4.9 | – |
| CN(C)CCCNc1ccccc1 | – | – | > 10 | > 25 | – |
| CN(C)CCCCc1ccccc1 | 5 | > 10 | – | – | – |
| CN(C)CCCOc1ccccc1 | – | – | > 10 | 4.85 | – |
| CN(CCOc1cccc2ccccc12)Cc1ccccc1 | – | – | – | 0.095 | – |
| CNCCCOc1ccccc1 | – | – | 3.1 | 3.3 | – |
| CCCCN(CC)CCCC1CCCc2ccccc21 (centres undefined) | 0.54 | – | – | – | – |
| CCCN(CCC)CCCOc1ccccc1 | – | – | > 10 | 2.75 | – |

Source: ChEMBL document CHEMBL1124632 (J Med Chem, 1989)
